Source: ChEMBL document CHEMBL6092210, “Synthesis, in vitro and in vivo biological evaluation of novel dual compounds targeting both acetylcholinesterase and serotonergic 5-HT4 receptors with potential interest in the treatment of Alzheimer's disease” (Eur J Med Chem, 2024)

Assays:
[1] = target: T1, Acetylcholinesterase (Homo sapiens, UniProt P22303); assay: Inhibition of recombinant human erythrocyte AChE using acetyl-or butyrylthiocholine iodide as substrate at 1 x 10^-6M preincubated for 5 mins followed by substrate addition and measured every min for 10 mins by Ellman's method relative to control; details: dose 1.0 10^-6M, time 15.0 min
T1 sequence (P22303 whole entry): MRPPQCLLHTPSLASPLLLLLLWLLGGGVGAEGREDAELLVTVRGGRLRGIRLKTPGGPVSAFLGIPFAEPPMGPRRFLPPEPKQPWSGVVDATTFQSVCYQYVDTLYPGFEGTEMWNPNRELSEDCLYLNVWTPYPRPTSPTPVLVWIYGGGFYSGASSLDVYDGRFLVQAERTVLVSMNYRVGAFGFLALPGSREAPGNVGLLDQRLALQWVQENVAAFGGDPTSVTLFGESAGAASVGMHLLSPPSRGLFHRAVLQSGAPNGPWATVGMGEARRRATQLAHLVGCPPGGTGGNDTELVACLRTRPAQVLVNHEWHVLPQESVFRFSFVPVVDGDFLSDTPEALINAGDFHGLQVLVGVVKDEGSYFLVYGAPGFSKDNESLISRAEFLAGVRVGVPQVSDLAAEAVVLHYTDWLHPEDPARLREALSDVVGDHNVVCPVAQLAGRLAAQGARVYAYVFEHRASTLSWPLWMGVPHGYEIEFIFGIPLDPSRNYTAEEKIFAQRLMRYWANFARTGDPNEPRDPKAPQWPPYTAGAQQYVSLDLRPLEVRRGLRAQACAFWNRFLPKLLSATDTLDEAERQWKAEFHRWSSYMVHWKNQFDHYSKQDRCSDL
Outline: (§1)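 AChE from human erythrocytes (0.05 U final) or recombinant AChE (0.025 U final), diluted in 20 mM HEPES pH 8 with 0.1 % Triton X-100, in an Ellman assay. DTNB is 0.3 mM in phosphate buffer pH 7.4 and compound is in DMSO. Enzyme and compound are preincubated 5 min at 25 °C. Reaction starts with 1 mM acetylthiocholine iodide solution.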

[2] = target: T2, 5-hydroxytryptamine receptor 4 (Homo sapiens, UniProt Q13639); assay: Inhibition of human recombinant 5HT4 receptor at 1 x 10^-6M incubated for 60 mins relative to control; details: dose 1.0 10^-6M
T2 sequence (Q13639 whole entry): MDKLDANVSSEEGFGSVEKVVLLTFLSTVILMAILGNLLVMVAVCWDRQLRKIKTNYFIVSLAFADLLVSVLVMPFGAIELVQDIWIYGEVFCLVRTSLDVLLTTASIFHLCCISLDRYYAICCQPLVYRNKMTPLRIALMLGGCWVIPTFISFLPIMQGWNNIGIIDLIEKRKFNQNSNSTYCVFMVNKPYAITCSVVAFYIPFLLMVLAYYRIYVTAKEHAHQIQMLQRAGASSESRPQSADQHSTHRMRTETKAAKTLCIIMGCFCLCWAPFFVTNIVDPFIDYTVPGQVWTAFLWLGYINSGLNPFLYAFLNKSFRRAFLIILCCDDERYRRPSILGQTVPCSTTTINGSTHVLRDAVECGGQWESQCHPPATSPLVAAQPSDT
Outline: (§2)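 Membranes (2.5 μg protein) from a stable recombinant line expressing h5-HT4(b) receptor. Incubated in duplicate at 25 °C for 60 min with 0.2 nM [3H]-GR113808 in 25 mM Tris pH 7.4, with drug at 10^-6 or 10^-8 M. GF/C filtration; non-specific binding defined with 30 μM serotonin. Ki from five-point inhibition curves, ± SD.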

[3] = target: T2, 5-hydroxytryptamine receptor 4; assay: Inhibition of human recombinant 5HT4 receptor at 1 x 10^-8M incubated for 60 mins relative to control; details: dose 1.0 10^-8M; outline: as §2
[4] = target: T2, 5-hydroxytryptamine receptor 4; assay: Binding affinity to human recombinant 5HT4 receptor assessed as inhibition constant incubated for 60 mins
[5] = target: T1, Acetylcholinesterase; assay: Inhibition of recombinant human erythrocyte AChE using acetyl-or butyrylthiocholine iodide as substrate at 1 x 10^-5M preincubated for 5 mins followed by substrate addition and measured every min for 10 mins by Ellman's method relative to control; details: dose 1.0 10^-5M, time 15.0 min; outline: as §1
[6] = target: T1, Acetylcholinesterase; assay: Inhibition of recombinant human erythrocyte AChE using acetyl-or butyrylthiocholine iodide as substrate preincubated for 5 mins followed by substrate addition and measured every min for 10 mins by Ellman's method

Row | Compound | inhibition [1] | inhibition [2] | inhibition [3] | Ki [4] | inhibition [5] | IC50 [6]
1 | O=C(CCC1CCN(CC2CCCCC2)CC1)c1ccc(O)cc1 | 35% | 102% | 58% | 0.0176 µM |  | 
2 | COc1cc(N)c(Br)cc1C(=O)CCC1CCN(CC2CCCCC2)CC1 |  | 105% | 61% |  | 98% | 
3 | COc1ccccc1C(=O)CCC1CCN(CC2CCCCC2)CC1 | 85% | 102% | 31% | 0.121 µM |  | 0.166 µM
4 | Nc1ccc(C(=O)CCC2CCN(CC3CCCCC3)CC2)cc1 | 78% | 80% | 4% |  |  | 0.317 µM
5 | CCOc1cc(N)c(I)cc1C(=O)CCC1CCN(CC2CCCCC2)CC1 | 51% | 103% | 65% | 0.086 µM |  | 
6 | Nc1cc(OCCF)c(C(=O)CCC2CCN(CC3CCCCC3)CC2)cc1Cl | 60% | 102% | 78% |  |  | 
7 | Nc1cc(O)c(C(=O)CCC2CCN(CC3CCCCC3)CC2)cc1Cl | 93% | 96% | 3% |  |  | 
8 | CC(=O)Nc1cc(O)c(C(=O)CCC2CCN(CC3CCCCC3)CC2)cc1Cl | 94% | 47% | 8% |  |  | 0.0573 µM
9 | CCOc1cc(N)c(Cl)cc1C(=O)CCC1CCN(CC2CCCCC2)CC1 | 69% | 103% | 86% |  |  | 
10 | Nc1ccc(C(=O)CCC2CCN(CC3CCCCC3)CC2)cc1Cl | 96% | 97% | 10% |  |  | 0.0497 µM
11 | COc1c(C(=O)CCC2CCN(CC3CCCCC3)CC2)cc(F)c(N)c1I | 89% | 89% | 2% |  |  | 0.234 µM
